These results are taken from ChEMBL document CHEMBL2150889, “Azetidinyl oxadiazoles as potent mGluR5 positive allosteric modulators” (Bioorg Med Chem Lett, 2012).

Test [1] concerns the target T1, Metabotropic glutamate receptor 5 (Homo sapiens, UniProt P41594). Nature of the test: Negative allosteric modulation of human mGluR5 expressed in recombinant HEK293 cells by FLIPR assay. The test is classed as cell-based. The following applies: for inhibition: concentration not given here. Put shortly: (§1)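 HEK293 cells recombinantly expressing human mGluR5 were seeded at 2×10^4 cells/well on poly-D-lysine. They were incubated overnight at 37 °C in glutamate/glutamine-free medium, then loaded for 1 h at 37 °C with calcium 5 dye containing 3 U/ml glutamic pyruvic transaminase and 3 mM sodium pyruvate. Calcium flux was read by FLIPR.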

The target in test [2] is T1, Metabotropic glutamate receptor 5. Description: Positive allosteric modulation of human mGluR5 expressed in recombinant HEK293 cells by FLIPR assay. The test is classed as cell-based. Set-up: Activity: concentration or dose not given beside the values. Put shortly: as §1

Regarding `O=C(C1CCCCC1)N1CC(c2nc(-c3cccc(F)c3)no2)C1`, the IC50 (usually the concentration that gives 50% inhibition) in test [1] is more than 10000 nM. Also, in test [2], the Activity worked out at 19%; the half-maximal effective concentration (EC50) – broadly, the concentration that produces a half-maximal response – was 1000 nM; the Emax – broadly, the size of the effect at its maximum, as opposed to the concentration needed – is 46%.
With `CC1CCCC(C(=O)N2CC(c3nc(-c4cccc(Cl)c4)no3)C2)C1` (stereo not given), the IC50 in test [1] was more than 10000 nM. Further, in test [2], the Activity came to 34%, the EC50 is 410 nM and the Emax was determined as 53%.
Consider `O=C(C1CCC(C(F)(F)F)CC1)N1CC(c2nc(-c3cccc(F)c3)no2)C1` (stereo not given), for which the IC50 in test [1] was more than 10000 nM. Further, in test [2], the Activity was found to be 37%, the 50% effective concentration (EC50) was found to be 680 nM and the Emax was 56%.
As to `Cc1cccc(-c2noc(C3CN(C(=O)C4CCCO4)C3)n2)c1` (stereo not given), in test [1], the IC50 was found to be 1900 nM and the inhibition (usually the drop in the measured response relative to a control, in per cent) worked out at 79%. Further, in test [2], the EC50 was more than 10000 nM and the Emax was found to be 3%.
The matching figures for `Cc1cccc(S(=O)(=O)N2CC(c3nc(-c4cccc(Cl)c4)no3)C2)c1`: 390 nM, 82%, more than 10000 nM and -2%.
As to `Cc1cccc(-c2noc(C3CN(C(=O)C4CCCC4)C3)n2)c1`, in test [1], the IC50 was 2500 nM and the inhibition stood at 70%. In test [2], the EC50 was more than 10000 nM and the Emax is -7%.
The matching figures for `COC1CCCN(C(=O)N2CC(c3nc(-c4cccc(Cl)c4)no3)C2)C1` (stereo not given): 1830 nM, 80%, more than 10000 nM and -14%.
In the case of `O=S(=O)(c1ccc(Cl)cc1)N1CC(c2nc(-c3cccc(Cl)c3)no2)C1`, in test [1], the IC50 amounted to 170 nM and the inhibition was found to be 79%. Further, in test [2], the 50% effective concentration (EC50) was more than 10000 nM and the Emax is 7%.
Turning to `O=C(N1CCCC(F)C1)N1CC(c2nc(-c3cccc(Cl)c3)no2)C1` (stereo not given), the IC50 in test [1] was more than 10000 nM. In addition, in test [2], the Activity came out at 81%, the EC50 came to 200 nM and the Emax came to 51%.
On to `Cc1cccc(-c2noc(C3CN(C(=O)c4ccc(Cl)cc4)C3)n2)c1`, for which the IC50 in test [1] is more than 10000 nM. In test [2], the Activity worked out at 6.3%, the EC50 is 7100 nM and the Emax came to 33%.
For the molecule `CC1CN(C(=O)N2CC(c3nc(-c4cccc(Cl)c4)no3)C2)CC(C)O1` (stereo not given), in test [1], the IC50 stood at 990 nM and the inhibition was 51%. In addition, the EC50 in test [2] is more than 10000 nM.
Turning to `O=C(N1CCCCC1)N1CC(c2nc(-c3cccc(Cl)c3)no2)C1`, in test [1], the IC50 is more than 10000 nM. In test [2], the Activity was determined as 87%, the EC50 came to 370 nM and the Emax came out at 44%.
Turning to `CC1CCCN(C(=O)N2CC(c3nc(-c4cccc(Cl)c4)no3)C2)C1` (stereo not given), in test [1], the 50% inhibitory concentration (IC50) is 3400 nM and the inhibition is 69%. Further, in test [2], the EC50 is more than 10000 nM and the Emax came out at 6%.
The matching figures for `O=C(C1CCCO1)N1CC(c2nc(-c3cccc(Cl)c3)no2)C1` (stereo not given): 890 nM, 79%, more than 10000 nM and -3%.
The matching figures for `Cc1ccc(S(=O)(=O)N2CC(c3nc(-c4cccc(Cl)c4)no3)C2)cc1`: 920 nM, 75%, more than 10000 nM and 2%.
Consider `Cc1ccc(S(=O)(=O)N2CC(c3nc(-c4cccc(C)c4)no3)C2)cc1`, for which, in test [1], the IC50 is 670 nM and the inhibition was 80%. Moreover, in test [2], the EC50 is more than 10000 nM and the Emax is 1%.
With `Cc1ccc(C(=O)N2CC(c3nc(-c4cccc(F)c4)no3)C2)cc1`, the IC50 in test [1] is more than 10000 nM. Also, in test [2], the Activity worked out at 30%, the EC50 was 6800 nM and the Emax was 27%.
The matching figures for `O=C(c1ccc(Cl)cc1)N1CC(c2nc(-c3cccc(F)c3)no2)C1`: more than 10000 nM, 82%, 2500 nM and 62%.
Take `O=C(C1CCC1)N1CC(c2nc(-c3cccc(Cl)c3)no2)C1`: in test [1], the IC50 was found to be 1500 nM and the inhibition worked out at 75%. In addition, in test [2], the EC50 was more than 10000 nM and the Emax is -7%.
Turning to `Cc1cccc(-c2noc(C3CN(C(=O)C4CCOCC4)C3)n2)c1`, in test [1], the IC50 came out at 1800 nM and the inhibition was determined as 74%. Moreover, in test [2], the EC50 is more than 10000 nM and the Emax is -2%.
Consider `O=C(c1ccc(F)cc1)N1CC(c2nc(-c3cccc(F)c3)no2)C1`, for which the IC50 in test [1] is more than 10000 nM. Also, in test [2], the Activity turned out to be 6%, the EC50 is 2400 nM and the Emax is 40%.
As to `Cc1cccc(-c2noc(C3CN(S(=O)(=O)c4ccc(F)cc4)C3)n2)c1`, in test [1], the IC50 turned out to be 950 nM and the inhibition came to 74%. In test [2], the EC50 was more than 10000 nM and the Emax is 6%.
As to `Cc1cccc(-c2noc(C3CN(C(=O)c4ccccc4F)C3)n2)c1`, in test [1], the IC50 was determined as 1400 nM and the inhibition was 64%. Further, in test [2], the EC50 was more than 10000 nM and the Emax came out at 5%.
Take `O=C(N1CCCCCC1)N1CC(c2nc(-c3cccc(Cl)c3)no2)C1`: in test [1], the IC50 was more than 10000 nM. Also, in test [2], the Activity amounted to 41%, the EC50 was determined as 47 nM and the Emax was 44%.
For `Cc1cccc(-c2noc(C3CN(S(=O)(=O)c4cccc(C)c4)C3)n2)c1`, in test [1], the IC50 is 650 nM and the inhibition was determined as 76%. For the same molecule, in test [2], the EC50 is more than 10000 nM and the Emax was -4%.
`CC1CCN(C(=O)N2CC(c3nc(-c4cccc(Cl)c4)no3)C2)CC1`: in test [1], the IC50 is more than 10000 nM. For the same molecule, in test [2], the EC50 was 865 nM and the Emax was 66%.
On to `O=C(N1CCC(F)CC1)N1CC(c2nc(-c3cccc(Cl)c3)no2)C1`, for which, in test [1], the IC50 is more than 10000 nM. Further, in test [2], the Activity was found to be 61%, the EC50 was 990 nM and the Emax is 41%.
Regarding `Cc1cccc(-c2noc(C3CN(C(=O)C4CCCC(C)C4)C3)n2)c1` (stereo not given), the IC50 in test [1] is more than 10000 nM. Further, in test [2], the Activity amounted to 19%, the 50% effective concentration (EC50) was determined as 500 nM and the Emax worked out at 46%.
`O=C(C1CCC2(CCC2)CC1)N1CC(c2nc(-c3cccc(Cl)c3)no2)C1`: the IC50 in test [1] is more than 10000 nM. Moreover, in test [2], the Activity was found to be 24%, the EC50 turned out to be 1100 nM and the Emax was 40%.
Consider `O=C(Cc1ccc(F)cc1)N1CC[C@H]1c1nc(-c2cccc(F)c2)no1`, for which the IC50 in test [1] was more than 10000 nM. In addition, in test [2], the Activity is 12%, the EC50 worked out at 1200 nM and the Emax came to 29%.
For the molecule `O=C(C1CCC(F)(F)CC1)N1CC(c2nc(-c3cccc(F)c3)no2)C1`, in test [1], the IC50 was more than 10000 nM and the inhibition stood at 11%. Further, in test [2], the EC50 is 520 nM and the Emax came to 53%.
Regarding `Cc1cccc(-c2noc(C3CN(S(=O)(=O)c4ccc(Cl)cc4)C3)n2)c1`, in test [1], the 50% inhibitory concentration (IC50) was 1100 nM and the inhibition amounted to 75%. In addition, in test [2], the EC50 was more than 10000 nM and the Emax was found to be 3%.
The matching figures for `CC1CCN(C(=O)N2CC(c3nc(-c4cccc(Cl)c4)no3)C2)C1` (stereo not given): more than 10000 nM, 80%, more than 10000 nM and 88%.
